# Test results reported in ChEMBL document CHEMBL1914423, “New imidazo[2,1-b]thiazole derivatives: synthesis, in vitro anticancer evaluation, and in silico studies” (Eur J Med Chem, 2011).
# Test system: U-251
# Test: Anticancer activity against human U251 cells assessed as cell growth at 10^-5 M after 48 hrs by SRB assay
# Format: functional
# Settings: U-251, 48 h, read-out: Activity
# Outline: (§1)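 NCI-60 single-dose screen: cells in RPMI 1640 with 5% FBS and 2 mM L-glutamine, plated at 5000–40,000 cells/well by doubling time, and preincubated 24 h at 37 °C. Compound given at one concentration from DMSO stock. Cells TCA-fixed and SRB-stained, absorbance at 515 nm. Percent growth relative to time-zero and untreated controls; inhibition % = 100 − growth %.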
row,SMILES,growth at 10 µM [%]
1,O=C(NCCNc1nccc(-c2c(-c3cccc(O)c3)nc3sccn23)n1)c1cc(C(F)(F)F)cc(C(F)(F)F)c1,105

# Test system: LOX IMVI
# Test: Anticancer activity against human LOXIMVI cells assessed as cell growth at 10^-5 M after 48 hrs by SRB assay
# Format: functional
# Settings: read-out: Activity
# Outline: (§2)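 NCI-60 single-dose screen at one concentration. Cells grown in RPMI 1640 with 5% FBS and 2 mM L-glutamine, plated at 5000–40,000 cells/well, and pre-incubated 24 h at 37 °C in 5% CO2 before DMSO-dissolved drug was added. Cells fixed with TCA, SRB-stained, absorbance read at 515 nm. Percent growth calculated against time-zero and untreated control plates.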
row,SMILES,growth at 10 µM [%]
1,O=C(NCCNc1nccc(-c2c(-c3cccc(O)c3)nc3sccn23)n1)c1cc(C(F)(F)F)cc(C(F)(F)F)c1,90.7

# Test system: Malme-3M
# Test: Anticancer activity against human MALME-3M cells assessed as cell growth at 10^-5 M after 48 hrs by SRB assay
# Format: functional
# Settings: read-out: Activity
# Outline: as §2
row,SMILES,growth at 10 µM [%]
1,O=C(NCCNc1nccc(-c2c(-c3cccc(O)c3)nc3sccn23)n1)c1cc(C(F)(F)F)cc(C(F)(F)F)c1,27

# Test system: SK-MEL-2
# Test: Anticancer activity against human SK-MEL-2 cells assessed as cell growth at 10^-5 M after 48 hrs by SRB assay
# Format: functional
# Settings: SK-MEL-2, 48 h, read-out: Activity
row,SMILES,growth at 10 µM [%]
1,O=C(NCCNc1nccc(-c2c(-c3cccc(O)c3)nc3sccn23)n1)c1cc(C(F)(F)F)cc(C(F)(F)F)c1,101

# Test system: OVCAR-3
# Test: Anticancer activity against human OVCAR3 cells assessed as cell growth at 10^-5 M after 48 hrs by SRB assay
# Format: functional
# Settings: OVCAR-3, 48 h, read-out: Activity
row,SMILES,growth at 10 µM [%]
1,O=C(NCCNc1nccc(-c2c(-c3cccc(O)c3)nc3sccn23)n1)c1cc(C(F)(F)F)cc(C(F)(F)F)c1,108

# Test system: OVCAR-5
# Test: Anticancer activity against human OVCAR5 cells assessed as cell growth at 10^-5 M after 48 hrs by SRB assay
# Format: functional
# Settings: OVCAR-5, 48 h, read-out: Activity
row,SMILES,growth at 10 µM [%]
1,O=C(NCCNc1nccc(-c2c(-c3cccc(O)c3)nc3sccn23)n1)c1cc(C(F)(F)F)cc(C(F)(F)F)c1,104

# Test system: OVCAR-8
# Test: Anticancer activity against human OVCAR8 cells assessed as cell growth at 10^-5 M after 48 hrs by SRB assay
# Format: functional
# Settings: OVCAR-8, 48 h, read-out: Activity
row,SMILES,growth at 10 µM [%]
1,O=C(NCCNc1nccc(-c2c(-c3cccc(O)c3)nc3sccn23)n1)c1cc(C(F)(F)F)cc(C(F)(F)F)c1,102

# Test system: SK-OV-3
# Test: Anticancer activity against human SKOV3 cells assessed as cell growth at 10^-5 M after 48 hrs by SRB assay
# Format: functional
# Settings: SK-OV-3, 48 h, read-out: Activity
row,SMILES,growth at 10 µM [%]
1,O=C(NCCNc1nccc(-c2c(-c3cccc(O)c3)nc3sccn23)n1)c1cc(C(F)(F)F)cc(C(F)(F)F)c1,96.3

# Test system: 786-0
# Test: Anticancer activity against human 786-0 cells assessed as cell growth at 10^-5 M after 48 hrs by SRB assay
# Format: functional
# Settings: 786-0, 48 h, read-out: Activity
# Outline: as §2
row,SMILES,growth at 10 µM [%]
1,O=C(NCCNc1nccc(-c2c(-c3cccc(O)c3)nc3sccn23)n1)c1cc(C(F)(F)F)cc(C(F)(F)F)c1,101

# Test system: A498
# Test: Anticancer activity against human A498 cells assessed as cell growth at 10^-5 M after 48 hrs by SRB assay
# Format: functional
# Settings: A498, 48 h, read-out: Activity
# Outline: as §2
row,SMILES,growth at 10 µM [%]
1,O=C(NCCNc1nccc(-c2c(-c3cccc(O)c3)nc3sccn23)n1)c1cc(C(F)(F)F)cc(C(F)(F)F)c1,112

# Test system: ACHN
# Test: Anticancer activity against human ACHN cells assessed as cell growth at 10^-5 M after 48 hrs by SRB assay
# Format: functional
# Settings: read-out: Activity
# Outline: as §2
row,SMILES,growth at 10 µM [%]
1,O=C(NCCNc1nccc(-c2c(-c3cccc(O)c3)nc3sccn23)n1)c1cc(C(F)(F)F)cc(C(F)(F)F)c1,88.3

# Test system: UO-31
# Test: Anticancer activity against human UO31 cells assessed as cell growth at 10^-5 M after 48 hrs by SRB assay
# Format: functional
# Settings: UO-31, 48 h, read-out: Activity
# Outline: as §1
row,SMILES,growth at 10 µM [%]
1,O=C(NCCNc1nccc(-c2c(-c3cccc(O)c3)nc3sccn23)n1)c1cc(C(F)(F)F)cc(C(F)(F)F)c1,94.6

# Test system: DU-145
# Test: Anticancer activity against human DU145 cells assessed as cell growth at 10^-5 M after 48 hrs by SRB assay
# Format: functional
# Settings: DU-145, 48 h, read-out: Activity
# Outline: as §2
row,SMILES,growth at 10 µM [%]
1,O=C(NCCNc1nccc(-c2c(-c3cccc(O)c3)nc3sccn23)n1)c1cc(C(F)(F)F)cc(C(F)(F)F)c1,114

# Test system: MCF7
# Test: Anticancer activity against human MCF7 cells assessed as cell growth at 10^-5 M after 48 hrs by SRB assay
# Format: functional
# Settings: MCF7, 48 h, read-out: Activity
# Outline: as §2
row,SMILES,growth at 10 µM [%]
1,O=C(NCCNc1nccc(-c2c(-c3cccc(O)c3)nc3sccn23)n1)c1cc(C(F)(F)F)cc(C(F)(F)F)c1,96.3

# Test system: MDA-MB-231
# Test: Anticancer activity against human MDA-MB-231 cells assessed as cell growth at 10^-5 M after 48 hrs by SRB assay
# Format: functional
# Settings: MDA-MB-231, 48 h, read-out: Activity
# Outline: as §2
row,SMILES,growth at 10 µM [%]
1,O=C(NCCNc1nccc(-c2c(-c3cccc(O)c3)nc3sccn23)n1)c1cc(C(F)(F)F)cc(C(F)(F)F)c1,101

# Test system: BT-549
# Test: Anticancer activity against human BT549 cells assessed as cell growth at 10^-5 M after 48 hrs by SRB assay
# Format: functional
# Settings: BT-549, 48 h, read-out: Activity
# Outline: as §2
row,SMILES,growth at 10 µM [%]
1,O=C(NCCNc1nccc(-c2c(-c3cccc(O)c3)nc3sccn23)n1)c1cc(C(F)(F)F)cc(C(F)(F)F)c1,108

# Test system: T47D
# Test: Anticancer activity against human T47D cells assessed as cell growth at 10^-5 M after 48 hrs by SRB assay
# Format: functional
# Settings: read-out: Activity
# Outline: as §1
row,SMILES,growth at 10 µM [%]
1,O=C(NCCNc1nccc(-c2c(-c3cccc(O)c3)nc3sccn23)n1)c1cc(C(F)(F)F)cc(C(F)(F)F)c1,88.5
